For nine molecules, Increase, Inhibition and IC50 results are on record in ChEMBL document CHEMBL1145822, “4-Aryl-3-(hydroxyalkyl)quinolin-2-ones: novel maxi-K channel opening relaxants of corporal smooth muscle targeted for erectile dysfunction” (J Med Chem, 2003).

What all share (assay type): functional
The species named for one assay is Xenopus laevis. Briefly: Effect of compound (20 uM) on maxi-K-mediated outward current in Xenopus laevis oocytes expressing the cloned hSlo maxi-K channels was determined. In outline:
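Two-electrode voltage clamp of Xenopus laevis oocytes expressing cloned hSlo maxi-K channels; single 20 μM drug concentration applied, measuring iberiotoxin-sensitive outward K⁺ current in at least five oocytes per compound; result given as mean percent change in hSlo current versus drug-free control (100%).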

The species named for assay [1] is Oryctolagus cuniculus. Briefly: Percentage inhibition of isometric force in response to 10 uM compound in isolated rabbit corpus cavernosum precontracted with 3 uM phenylephrine. The procedure, abridged: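 New Zealand white rabbit (3.4–3.7 kg) corpus cavernosum strips (3–5 mm) in oxygenated modified Krebs Henseleit bicarbonate buffer, 37 °C, equilibrated ≥1 h at 1.0 g resting tension; contracted with phenylephrine 3 μM to steady force before compound; isometric force read; percent inhibition of phenylephrine-induced force relative to vehicle control.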

For assay [2], the species on record is Oryctolagus cuniculus. Briefly: Tested for concentration dependent relaxation over a period of 90 min in isolated rabbit corpus cavernosum. As to conditions: 1.5 h.

Molecule `OCCCc1c(O)nc2ccc(C(F)(F)F)cc2c1-c1cc(Cl)ccc1O` yielded an Increase in the assay listed under Xenopus laevis of 292%. The molecule further returned an Inhibition in the assay listed under Oryctolagus cuniculus [1] of 43%.

`OCc1c(O)nc2ccc(C(F)(F)F)cc2c1-c1cc(Cl)ccc1O` came in with an Increase in the assay filed under Xenopus laevis of 198%. In the assay listed under Oryctolagus cuniculus [1], the Inhibition was found to be 36%.

As to `COc1ccc(Cl)cc1-c1c(/C=C/CO)c(O)nc2ccc(C(F)(F)F)cc12`, the Increase in the assay listed under Xenopus laevis is 223%. The molecule further returned an Inhibition in the assay listed under Oryctolagus cuniculus [1] of 31.8%.

Take `OC/C=C/c1c(O)nc2ccc(C(F)(F)F)cc2c1-c1cc(Cl)ccc1O`: in the assay listed under Xenopus laevis, the Increase is reported as 257%. Besides, the Inhibition in the assay filed under Oryctolagus cuniculus [1] turned out to be 46%.

`O=c1[nH]c2cc(C(F)(F)F)ccc2n1-c1cc(Cl)ccc1O` yielded an Increase in the assay filed under Xenopus laevis of 132%. This molecule returned an Inhibition in the assay listed under Oryctolagus cuniculus [1] of 31%.

In the assay listed under Xenopus laevis, `COc1ccc(Cl)cc1-c1c(CCO)c(O)nc2ccc(C(F)(F)F)cc12` showed an Increase of 211%. Further, the Inhibition in the assay filed under Oryctolagus cuniculus [1] was determined as 26.8%.

With `COc1ccc(Cl)cc1-c1c(CCCO)c(O)nc2ccc(C(F)(F)F)cc12`, in the assay listed under Xenopus laevis, the Increase was 258%. Also, the Inhibition in the assay filed under Oryctolagus cuniculus [1] was found to be 35.7%.

In the assay filed under Xenopus laevis, `COc1ccc(Cl)cc1-c1c(CO)c(O)nc2ccc(C(F)(F)F)cc12` gave an Increase of 114%.

On to `O=c1[nH]c2ccc(C(F)(F)F)cc2c(-c2cc(Cl)ccc2O)c1CCO` [BMS-223131], for which, in the assay filed under Xenopus laevis, the Increase was 378%. Besides, in the assay listed under Oryctolagus cuniculus [1], the Inhibition is recorded as 83.7%. Further, the IC50 in the assay filed under Oryctolagus cuniculus [2] was determined as 5 µM.
